Results as given in publication PMC3240942 (Molecular cell, 2011).
Each block holds one molecule with its values, some of them ahead of it. Where no end group is shown, it is not given here.

How the values were obtained:
Sirt1 [1] = target: T1, Sirt1 (Mus musculus, UniProt Q923E4); assay: Sirt1 deacetylase activity against Ac-p53, peptide added in trans; assay type: biochemical; details: Figure S2G
T1 sequence (Q923E4 1-737): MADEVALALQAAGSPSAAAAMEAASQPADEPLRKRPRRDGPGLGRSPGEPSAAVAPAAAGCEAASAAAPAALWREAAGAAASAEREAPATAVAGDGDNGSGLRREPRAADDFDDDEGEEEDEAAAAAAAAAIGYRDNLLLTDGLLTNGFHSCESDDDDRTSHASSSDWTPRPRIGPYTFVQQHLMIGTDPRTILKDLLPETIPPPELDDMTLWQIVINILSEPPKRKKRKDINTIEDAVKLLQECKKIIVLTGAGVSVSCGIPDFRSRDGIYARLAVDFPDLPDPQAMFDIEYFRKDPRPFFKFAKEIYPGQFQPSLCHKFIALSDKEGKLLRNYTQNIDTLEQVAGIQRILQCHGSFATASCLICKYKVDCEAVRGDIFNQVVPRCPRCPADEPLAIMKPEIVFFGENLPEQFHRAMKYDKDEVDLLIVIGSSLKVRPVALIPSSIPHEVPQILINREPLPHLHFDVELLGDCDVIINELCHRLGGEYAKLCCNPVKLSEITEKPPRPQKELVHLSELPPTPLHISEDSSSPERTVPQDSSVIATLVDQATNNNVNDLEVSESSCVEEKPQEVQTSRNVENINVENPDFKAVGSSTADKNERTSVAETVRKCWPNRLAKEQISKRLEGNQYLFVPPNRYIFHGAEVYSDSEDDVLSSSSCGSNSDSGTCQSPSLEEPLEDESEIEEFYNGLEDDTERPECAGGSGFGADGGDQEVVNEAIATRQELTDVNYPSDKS

Sirt6 = assay: Fluorometric Sirt6 deacetylase assay; assay type: biochemical; details: 150 μM peptide, CycLex SIRT6 fluorometric kit; N=4
Summary of the method: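 His-tagged Sirt6 was assayed with the CycLex SIRT6 fluorometric kit. Kit buffer was replaced by 50 mM HEPES pH 7.0, 1 mM DTT, 10 mM MgCl2, 200 mM NaCl plus protease/phosphatase inhibitors. WT or GPDR-mutant ESA peptide (150 μM) or no peptide was present. N=4; mean ± s.e.m.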

Sirt1 [2] = target: T1, Sirt1; assay: Lineweaver-Burk kinetics of Sirt1; assay type: biochemical; details: against both Ac-H4 and NAD+; Lineweaver-Burk plot
Summary of the method: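 His-Sirt1 (2 μg) was pre-incubated 5 min at room temperature in HEPES pH 7.0 buffer with mutant ESA peptide at 0, 60, 120 or 240 μM. Ac-K16 H4 fluorogenic dipeptide was varied at 500 μM NAD+, or NAD+ was varied at 100 μM substrate. Reactions ran 25 min at 37 °C and were stopped with nicotinamide developer; ex 355/em 460 nm, no-NAD+ blank subtracted. Triplicates. Kis/Kii came from a double-reciprocal noncompetitive model fit, Km from the same analysis, kcat from a Michaelis–Menten fit.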

deacetylase core [3] = assay: Pull-down of deacetylase core with immobilized GPDR-ESA peptide; assay type: binding, mouse; details: streptavidin pull-down, Figure S2E top
Summary of the method: (§1)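 Biotinylated peptide (mutant ESA or acetyl-H4) was bound to streptavidin agarose for 1 h at room temperature, washed, and held in PBS/1% Triton X-100. Beads (30 μl) took 2 μg GST-fused or His-tagged protein for 2 h at room temperature. Beads were washed with PBS/1% Triton/200 mM NaCl and eluted in β-ME SDS buffer at 95 °C for 10 min. Blots ran on 4–12% SDS-PAGE; biotin-only beads were the control.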

[4] = test system: ESA-deacetylase core interaction; assay: Competition of the ESA-deacetylase core interaction; assay type: binding, mouse; details: competing GPDR-ESA peptide (Figure S2E) or 2 μg GST-LZ (N=5)
Summary of the method: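 Biotinylated ESA peptide (100 μl at 300 nmole/ml) bound to 1 ml streptavidin agarose for 1 hr at room temperature, washed with PBS, and resuspended in PBS/1% Triton X-100 with protease inhibitors. 30 μl beads incubated 2 hrs at room temperature with deacetylase core and competitor. Biotin-only beads as negative control. Bound core quantified by immunoblot, N=5, mean ± s.e.m.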

[5] = test system: Lys 382 acetylated-p53 (Ac-p53); assay: Deacetylation of Lys 382 acetylated-p53 by recombinant WT/mutant Sirt1; assay type: biochemical, mouse Sirt1; details: recombinant Sirt1 2 μg, acetylated GST-p53 0.2 μg, 0.5 mM NAD+, pH 7.0, 37 °C; immunoblot
Summary of the method: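 Recombinant His-tagged WT or C-terminally truncated/point-mutant mouse Sirt1 (2 μg) incubated with acetylated GST-p53 (0.2 μg) and 0.5 mM NAD+ in 50 mM HEPES pH 7.0, 1 mM DTT, 10 mM MgCl2, 200 mM NaCl plus protease/phosphatase inhibitors. Reactions ran at 37 °C for indicated times and were stopped with SDS sample buffer. Read-out: immunoblot with acetyl-K382 p53 antibody; loading checked by Coomassie, Ponceau S or Western blot.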

[3H]Ac-histone H4 = [3H]Ac-histone H4 deacetylation, O-[3H]acetyl-ADP-ribose scintillation counting; assay type: biochemical; details: [3H]Ac-histone H4 substrate; N=4; "almost"
Summary of the method: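 WT or mutant recombinant Sirt1 (including ΔESA, G644P, D650R, G644P/D650R) was reacted with [3H]acetyl-histone H4. Activity was quantified by scintillation counting of released O-[3H]acetyl-ADP-ribose. N=4; mean ± s.e.m.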

Sirt1 [6] = target: T1, Sirt1; assay: Sirt1 deacetylase activity in presence of GST-LZ; assay type: biochemical; details: compared to GST alone, Figure S3B
deacetylase core [7] = assay: GST pull-down of deacetylase core with GST-LZ or GST-ESA; assay type: binding, mouse; details: GST pull-down, GST-LZ vs GST-ESA
Summary of the method: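 His-tagged deacetylase core (a.a. 184-510) incubated with GST, GST-ESA or GST-LZ (DBC1 LZ, a.a. 243-264), 2 μg of each. Unbound protein washed off on micro-spin columns with PBS/1% Triton X-100/200 mM NaCl. Elution in SDS buffer with β-ME at 95 °C for 10 min; 4–12% gradient SDS-PAGE and Western blot for bound core and GST fusions.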

[8] = target: T2, Sirt1 deacetylase core (Core, a.a. 184-510) (mouse, UniProt Q923E4 184-510); assay: pull-down
T2 sequence (looked up): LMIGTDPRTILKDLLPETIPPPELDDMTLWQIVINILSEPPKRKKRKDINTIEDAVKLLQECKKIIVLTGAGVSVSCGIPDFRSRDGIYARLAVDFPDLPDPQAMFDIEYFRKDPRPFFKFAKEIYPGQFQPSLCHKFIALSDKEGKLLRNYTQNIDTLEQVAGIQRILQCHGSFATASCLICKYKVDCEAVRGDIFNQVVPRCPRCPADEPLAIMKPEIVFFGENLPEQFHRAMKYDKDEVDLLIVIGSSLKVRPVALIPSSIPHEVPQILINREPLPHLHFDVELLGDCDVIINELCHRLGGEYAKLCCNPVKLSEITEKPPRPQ

[9] = Pull-down of GST fusion proteins with immobilized GPDR-ESA peptide; assay type: binding; details: Figure S2F
Summary of the method: as §1

native Ac-histone H3 = assay: Deacetylation of native Ac-histone H3 by recombinant Sirt1; assay type: biochemical
p53 = assay: Deacetylation of p53 in transfected H1299 cells; assay type: cell-based; details: co-transfected with p53
Summary of the method: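 H1299 cells were transiently co-transfected with a p53 vector and a WT or ΔESA Sirt1 vector; empty vector was the negative control. Acetylated p53 was detected by immunoblot with an acetyl-K382-specific antibody.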

[10] = test system: p53 target genes p21, PUMA and Bim; assay: Expression of p53 target genes in H1299 cells; assay type: cell-based; details: co-expressed p53
Summary of the method: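 H1299 cells transiently co-transfected with a p53 expression vector and a WT or ΔESA Sirt1 expression vector; empty vector as control. Levels of the p53-activated genes p21, PUMA and Bim were then visualized.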

Flag-p65 (NF-κB) = assay: Co-immunoprecipitation of Sirt1 with Flag-p65 in Hela cells; assay type: cell-based; details: V5-tagged Sirt1
Summary of the method: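 Transient co-transfection of HeLa cells with Flag-NF-κB p65 plus V5-tagged full-length or ΔESA Sirt1. p65 was pulled down with anti-Flag, and bound Sirt1 was detected by anti-V5 immunoblot alongside input levels.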

GST-Ac-p53 = assay: Pull-down of Sirt1 / core fragments with GST-Ac-p53; assay type: binding; details: in vitro pull-down
Summary of the method: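 In vitro pull-downs with GST-Ac-p53 or GST alone as negative control. Recombinant Flag-tagged full-length or ΔESA (a.a. 631-655 deleted) Sirt1 pulled down with anti-Flag, bound GST-Ac-p53 detected by GST immunoblot, and Sirt1 shown by Coomassie. Alternatively, core (a.a. 184-510) or Core-ESA with GST-Ac-p53 (2 μg each) in GST pull-down, bound core detected by Sirt1 immunoblot.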

Ac-H3 = assay: Interaction of Sirt1 with Ac-H3 purified from Hela cells; assay type: binding; details: Figure S3A
Ac-H4 = assay: Interaction of Sirt1 with Ac-H4 purified from Hela cells; assay type: binding; details: Figure S3A

- effect on Sirt6 activity (Sirt6): had no effect on Sirt6 activity
- mode of inhibition (Sirt1 [2]): noncompetitive inhibitor
- binding to deacetylase core (deacetylase core [3]): also bound to the deacetylase core
Molecule: GPDR-ESA peptide: ESA peptide containing a mutation of two residues, G644P and D650R (GPDR) (QYLFVPPNRYIFHPAEVYSRSEDDV; also: biotinylated, position not given here)
- inhibition of Sirt1 activity against Ac-p53 (Sirt1 [1]): also inhibited Sirt1 activity against Ac-p53
- inhibition of ESA-deacetylase core interaction [4]: ESA-deacetylase core interaction was inhibited

Molecule: GPDR: Sirt1 with a double mutation G644P and D650R
- deacetylase activity against Ac-p53 [5]: very little deacetylase activity
- fold reduction of Sirt1 activity ([3H]Ac-histone H4): ~10 fold

Molecule: GST-LZ: LZ domain of DBC1 (a.a. 243-264) fused to GST (LQRRYRSLLVPSDFLSVHLSWL; also: fused to GST, end not given here)
- inhibition of ESA-deacetylase core interaction [4]: prevented the ESA-deacetylase core interaction
- reduction of Sirt1 deacetylase activity (Sirt1 [6]): significantly reduced Sirt1 deacetylase activity
- relative strength of interaction with deacetylase core (deacetylase core [7]): stronger than the ESA-deacetylase core interaction

- binding result [8]: binds
Molecule: QYLFVPPNRYIFHGAEVYSDSEDDV (domain or fragment, mouse, UniProt Q923E4 631-655, looked up) [GST-ESA (ESA fused to GST)]

- binding to immobilized GPDR-ESA peptide [9]: bound to the GPDR-ESA peptide
B1: GST-Sirtuin domain: GST fused to Sirtuin domain (a.a. 236-490) (protein)
chain: EDAVKLLQECKKIIVLTGAGVSVSCGIPDFRSRDGIYARLAVDFPDLPDPQAMFDIEYFRKDPRPFFKFAKEIYPGQFQPSLCHKFIALSDKEGKLLRNYTQNIDTLEQVAGIQRILQCHGSFATASCLICKYKVDCEAVRGDIFNQVVPRCPRCPADEPLAIMKPEIVFFGENLPEQFHRAMKYDKDEVDLLIVIGSSLKVRPVALIPSSIPHEVPQILINREPLPHLHFDVELLGDCDVIINELCHRLGGEYA
modifications: left off: GST, end not stated, kept

B2: ΔESA Sirt1: Sirt1 with the 25 a.a. ESA region (a.a. 631-655) deleted (protein)
chain: MADEVALALQAAGSPSAAAAMEAASQPADEPLRKRPRRDGPGLGRSPGEPSAAVAPAAAGCEAASAAAPAALWREAAGAAASAEREAPATAVAGDGDNGSGLRREPRAADDFDDDEGEEEDEAAAAAAAAAIGYRDNLLLTDGLLTNGFHSCESDDDDRTSHASSSDWTPRPRIGPYTFVQQHLMIGTDPRTILKDLLPETIPPPELDDMTLWQIVINILSEPPKRKKRKDINTIEDAVKLLQECKKIIVLTGAGVSVSCGIPDFRSRDGIYARLAVDFPDLPDPQAMFDIEYFRKDPRPFFKFAKEIYPGQFQPSLCHKFIALSDKEGKLLRNYTQNIDTLEQVAGIQRILQCHGSFATASCLICKYKVDCEAVRGDIFNQVVPRCPRCPADEPLAIMKPEIVFFGENLPEQFHRAMKYDKDEVDLLIVIGSSLKVRPVALIPSSIPHEVPQILINREPLPHLHFDVELLGDCDVIINELCHRLGGEYAKLCCNPVKLSEITEKPPRPQKELVHLSELPPTPLHISEDSSSPERTVPQDSSVIATLVDQATNNNVNDLEVSESSCVEEKPQEVQTSRNVENINVENPDFKAVGSSTADKNERTSVAETVRKCWPNRLAKEQISKRLEGNLSSSSCGSNSDSGTCQSPSLEEPLEDESEIEEFYNGLEDDTERPECAGGSGFGADGGDQEVVNEAIATRQELTDVNYPSDKS
modifications: left off: V5, end not stated, kept
- deacetylase activity against Ac-p53 [5]: did not have any deacetylase activity
- deacetylase activity against native Ac-histone H3 (native Ac-histone H3): did not have any deacetylase activity
- deacetylation of p53 in vivo (p53): WT Sirt1, but not ΔESA Sirt1, was able to deacetylate p53
- suppression of p53 target gene expression [10]: failed to suppress the expression of p53 target genes
- co-immunoprecipitation with Flag-p65 (Flag-p65 (NF-κB)): did so very poorly
- binding to GST-Ac-p53 (GST-Ac-p53): bound poorly to GST-Ac-p53 compared to full-length Sirt1
- interaction with Ac-H3 (Ac-H3): significantly weakened the interaction
- interaction with Ac-H4 (Ac-H4): significantly weakened the interaction
